Usually IC50 stands for the concentration that inhibits the measured activity by half.

These results are taken from ChEMBL document CHEMBL3286338, “SAR studies on hydropentalene derivatives--Important core units of biologically active tetramic acid macrolactams and ptychanolides” (Bioorg Med Chem, 2014).

Experiment [1] deals with L929. As to the kind of experiment: Antiproliferative activity against mouse L929 cells by MTT assay. Format: functional, cell-based. The method, boiled down:
(§1)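 Cells kept in supplier-recommended media at 37 °C, 10% CO2. Serial dilutions added to a cell suspension (50,000 per mL) and incubated 5 d alongside blank and solvent controls. MTT then added to 0.5 mg mL^-1 final for 2 h, and formazan precipitate collected by centrifugation. Run as two parallel experiments; activity taken as mean relative to controls set at 100%.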
On the technique in general: Formazan colour is commonly taken as a measure of viable cells.

Experiment [2] is described as follows: Antiproliferative activity against human KB-3-1 cells by MTT assay. Format: functional, cell-based. The method, boiled down: as §1
In experiment [3] the test system is L929. As to the kind of experiment: Effect on spindle formation in mouse L929 cells at 3 ng/ml by impedance profiling. The experiment is classed as cell-based. The method, boiled down:
(§2)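 L-929 mouse fibroblasts were cultured at 37 °C and 10% CO₂ in supplier-recommended medium. Cells were exposed to compound, with methanol-only controls, and impedance was recorded over time. The time-dependent impedance curves served as a mode-of-action fingerprint and were compared statistically, by cluster analysis, with curves from a panel of reference compounds, including microtubule-interfering agents.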

Experiment [4] deals with L929. As to the kind of experiment: Effect on microtubule polymerization in mouse L929 cells at 3 ng/ml by impedance profiling. The experiment is classed as cell-based. The method, boiled down: as §2

SMILES strings stand for the structures. Activity calls are given as the source filed them. The calls are words filed in the database; no cut-off is given here.

Turning to `O=C1CC(CCCCO)[C@H]2CCC3(OCCO3)[C@@H]12` (stereo partly drawn), the 50% inhibitory concentration (IC50) in experiment [1] and in experiment [2] was greater than 40 µg/mL throughout.

On to `Cc1ccc(S(=O)(=O)N/N=C2/C[C@@H]3CC4(C[C@@H]3C2)OCC(C)(C)CO4)cc1`, for which the IC50 in experiment [1] and in experiment [2] was greater than 40 µg/mL in each case.

With `C=CC[C@@H]1[C@@H]2[C@@H](C/C(=N/NS(=O)(=O)c3ccc(C)cc3)[C@H]2C)C[C@H]1O[Si](c1ccccc1)(c1ccccc1)C(C)(C)C`, the IC50 in experiment [1] was greater than 67 µM; in experiment [2] it was 12.5 µM.

Turning to `C=CC[C@H]1C(=O)C[C@@H]2[C@@H](C)[C@H](O[Si](c3ccccc3)(c3ccccc3)C(C)(C)C)C[C@@H]21`, the values for the IC50 in experiment [1] and in experiment [2] were 17.8 µM and 6.9 µM, respectively.

With `CC(C)(C)[Si](C)(C)OC1CCCC1`, the IC50 in experiment [1] and in experiment [2] was greater than 200 µM each time.

Consider `C=CC[C@@H]1[C@H]2C=C[C@H](C)[C@H]2C[C@H]1O[Si](c1ccccc1)(c1ccccc1)C(C)(C)C`, for which the IC50 in experiment [1] is 20.4 µM; in experiment [2], greater than 96 µM.

Turning to `CC1(C)COC2(C[C@@H]3CC4OC4[C@@H]3C2)OC1` (stereo partly drawn), the IC50 in experiment [1] and in experiment [2] was greater than 40 µg/mL throughout.

On to `CC1(C)COC2(C[C@H]3C[C@@H](CO)C[C@H]3C2)OC1`, for which the IC50 in experiment [1] and in experiment [2] was greater than 40 µg/mL each time.

With `C[C@H]1C(=O)C[C@]2(C)CC3(C[C@]12C)OCC(C)(C)CO3`, the IC50 in experiment [1] was greater than 150 µM.

`CCCC(=O)OCN(C(=O)[C@@H](NC(=O)[C@H]1CCCCN1C)[C@@H](C)CC)[C@H](C[C@@H](OC(C)=O)c1nc(C(=O)N[C@@H](Cc2ccc(O)cc2)C[C@H](C)C(=O)O)cs1)C(C)C`: the result in experiment [3] and in experiment [4] was Active.

For `CC(C)(C)[Si](OC1CCCCCC1)(c1ccccc1)c1ccccc1`, the IC50 in experiment [1] stood at 40 µg/mL; in experiment [2], 6.2 µg/mL.

The molecule `C[C@H]1[C@H](O[Si](c2ccccc2)(c2ccccc2)C(C)(C)C)C[C@]2(C)CC(=O)C[C@]12C` yielded an IC50 in experiment [1] of 14.3 µM.

Regarding `CC(C)(C)[Si](OC1CCCCC1)(c1ccccc1)c1ccccc1`, the figures for the concentration for half-maximal inhibition (IC50) in experiment [1] and in experiment [2] were 40 µg/mL and 7.5 µg/mL, respectively.

`C[C@@H]1[C@H](O)C[C@]2(C)CC3(C[C@]12C)OCC(C)(C)CO3` gave a half-inhibitory concentration (IC50) in experiment [1] greater than 150 µM.

Turning to `CC(C)=CC[C@@H]1C(=O)C[C@H]2C[C@@H](O[Si](c3ccccc3)(c3ccccc3)C(C)(C)C)[C@H](C)[C@H]21`, the IC50 in experiment [1] worked out at 5.6 µM; in experiment [2], 21.7 µM.

Regarding `O=C1C2C(O)CCCC2[C@H]2[C@@H]1CC(Br)C21OCCO1` (stereo partly drawn), the results for the IC50 in experiment [1] and in experiment [2] were 22 µg/mL and 10 µg/mL, respectively.

In turn, `CC(C)(C)[Si](O[C@@H]1[C@H]2CCC3(OCCO3)[C@H]2C[C@H]1O)(c1ccccc1)c1ccccc1` came in with a concentration for half-maximal inhibition (IC50) in experiment [1] of 41 µM.

For the molecule `O=C1C[C@@H]2C[C@H](O)C[C@@H]2C1`, the IC50 in experiment [1] and in experiment [2] was greater than 40 µg/mL in each case.

As for `C=CC[C@@H]1[C@@H]2[C@H](C[C@H]1O[Si](c1ccccc1)(c1ccccc1)C(C)(C)C)[C@@H](C)C(=O)[C@H]2C`, the IC50 in experiment [1] is 5.8 µg/mL; in experiment [2], 7.9 µg/mL.

Regarding `C=CC[C@@H]1[C@@H]2[C@@H](CC(=O)[C@H]2C)C[C@H]1O[Si](c1ccccc1)(c1ccccc1)C(C)(C)C`, the IC50 amounted to 16.2 µM in experiment [1] and 20.3 µM in experiment [2].

For `O=C1C[C@@H]2C[C@@H](O)C[C@@H]2C1`, the IC50 in experiment [1] and in experiment [2] was greater than 40 µg/mL in each case.

As to `O=CCCCC1CC(=O)[C@H]2[C@@H]1CCC21OCCO1` (stereo partly drawn), the half-inhibitory concentration (IC50) in experiment [1] and in experiment [2] was greater than 40 µg/mL in each case.

As for `CC1(C)COC2(C[C@@H]3CC=C[C@@H]3C2)OC1`, the IC50 in experiment [1] and in experiment [2] was greater than 40 µg/mL each time.

`C1COC2(CC[C@@H]3[C@H]4O[C@H]4C[C@@H]32)O1`: in experiment [1], the half-inhibitory concentration (IC50) was greater than 40 µg/mL.

For the molecule `C[C@@H]1[C@@H]2[C@@H](CC(=O)[C@H]2C)C[C@H]1O[Si](c1ccccc1)(c1ccccc1)C(C)(C)C`, the IC50 in experiment [1] turned out to be 14.8 µM; in experiment [2], 7.4 µM.

`CC1(C)COC2(CC[C@@H]3[C@@H](O)[C@H](O)C[C@@H]32)OC1`: the IC50 in experiment [1] and in experiment [2] was greater than 40 µg/mL in each case.

Turning to `O=C1CC[C@H]2[C@@H]1CCC21OCCO1`, the IC50 in experiment [1] and in experiment [2] was greater than 40 µg/mL each time.

Consider `CC1(C)COC2(C[C@H]3C[C@H](O)C[C@H]3C2)OC1`, for which the IC50 in experiment [1] and in experiment [2] was greater than 40 µg/mL each time.

As to `C=CCC[C@H]1CC2(OCCO2)[C@@H]2C=CC(=O)[C@H]12` (racemic), the half-maximal inhibitory concentration (IC50) in experiment [1] was determined as 25.6 µM; in experiment [2], 32 µM.

Turning to `O=C1C=C(CCCCOCc2ccccc2)[C@H]2CCC3(OCCO3)[C@@H]12`, the IC50 in experiment [1] and in experiment [2] was greater than 40 µg/mL in each case.

`C[C@@H]1[C@H](O[Si](c2ccccc2)(c2ccccc2)C(C)(C)C)C[C@]2(C)CC(=O)C[C@]12C` came in with an IC50 in experiment [1] of 35.7 µM.

Regarding `C=CC[C@@H]1C(=O)C[C@H]2C[C@@H](O[Si](c3ccccc3)(c3ccccc3)C(C)(C)C)[C@H](C)[C@H]21`, the IC50 in experiment [1] turned out to be 5.1 µM; in experiment [2], 16.2 µM.

Take `C=CC[C@@H]1[C@@H]2[C@@H](CC(=O)[C@H]2CC=C)C[C@H]1O`: the IC50 in experiment [1] and in experiment [2] was greater than 40 µg/mL each time.

Regarding `C=C1C[C@@H]2CC3(C[C@@H]2C1)OCC(C)(C)CO3`, the IC50 in experiment [1] and in experiment [2] was greater than 40 µg/mL each time.

For `CC(C)=CC[C@H]1C(=O)C[C@@H]2[C@@H](C)[C@H](O[Si](c3ccccc3)(c3ccccc3)C(C)(C)C)C[C@@H]21`, the IC50 in experiment [1] stood at 23.9 µM; in experiment [2], 28.2 µM.

Regarding `CC(C)(C)[Si](OC1CCCC1)(c1ccccc1)c1ccccc1`, in experiment [1], the IC50 turned out to be 61.6 µM.

With `CC(C)(C)[Si](O[C@H]1C[C@H]2CC(=O)C[C@H]2C1)(c1ccccc1)c1ccccc1`, the IC50 in experiment [1] and in experiment [2] was greater than 40 µg/mL in each case.

As for `CC(C)(C)[Si](C)(C)OC1CCCC2C1C(O)[C@H]1CC(Br)C3(OCCO3)[C@@H]21` (stereo partly drawn), the figures for the IC50 in experiment [1] and in experiment [2] were 15 µg/mL and 14 µg/mL, respectively.

Consider `BrC1C[C@H]2[C@H](CC(Br)C23OCCO3)C12CCCC2` (stereo partly drawn), for which the IC50 in experiment [1] and in experiment [2] was greater than 40 µg/mL each time.

For `CC(C)(C)[Si](C)(C)OC1CCCC2C1C(=O)[C@H]1CC(Br)C3(OCCO3)[C@@H]21` (stereo partly drawn), the results for the IC50 in experiment [1] and in experiment [2] were 32 µg/mL and greater than 40 µg/mL, respectively.

Take `C=CC[C@@H]1[C@H]2[C@H](C)C=C[C@H]2C[C@H]1O[Si](c1ccccc1)(c1ccccc1)C(C)(C)C`: the IC50 was 7.2 µM in experiment [1] and greater than 96 µM in experiment [2].

With `CCC(=O)O[C@@H]1C[C@@H]2CC3(C[C@@H]2C1)OCC(C)(C)CO3`, the half-inhibitory concentration (IC50) in experiment [1] and in experiment [2] was greater than 142 µM in each case.

On to `CC(C)[Si](OC1CCCC1)(C(C)C)C(C)C`, for which the figures for the IC50 in experiment [1] and in experiment [2] were 111 µM and 124 µM, respectively.

`C#CC(=O)O[C@H]1C[C@@H]2C[C@H](O[Si](c3ccccc3)(c3ccccc3)C(C)(C)C)C[C@@H]2C1` returned an IC50 in experiment [1] of 9.3 µM.

For the molecule `C=CC[C@@H]1[C@H]2CC(=O)[C@H](CC=C)[C@H]2C[C@H]1O`, the IC50 in experiment [1] and in experiment [2] was greater than 40 µg/mL in each case.

In turn, `CC(C)(C)[Si](O[C@H]1[C@H]2CCC3(OCCO3)[C@H]2C[C@@H]1O)(c1ccccc1)c1ccccc1` returned an IC50 in experiment [1] of 38.8 µM.

Consider `C[C@H]1[C@H](O)C[C@]2(C)CC3(C[C@]12C)OCC(C)(C)CO3`, for which the IC50 in experiment [1] is greater than 150 µM.

For `C=CCC[C@H]1CC(=O)[C@@H]2C=CC(=O)[C@H]12` (racemic), the IC50 in experiment [1] is 20 µM; in experiment [2], 16.3 µM.

With `C=CC[C@@H]1[C@H]2C/C(=N\NS(=O)(=O)c3ccc(C)cc3)[C@H](C)[C@H]2C[C@H]1O[Si](c1ccccc1)(c1ccccc1)C(C)(C)C`, the IC50 in experiment [1] worked out at 20 µM; in experiment [2], 13.3 µM.

As for `O[C@@H]1[C@H]2CCC3(OCCO3)[C@H]2C[C@@H]1O`, the IC50 in experiment [1] and in experiment [2] was greater than 40 µg/mL in each case.

As to `C[C@@H]1[C@H](O[Si](c2ccccc2)(c2ccccc2)C(C)(C)C)C[C@]2(C)CC3(C[C@]12C)OCC(C)(C)CO3`, the IC50 in experiment [1] was found to be 11.8 µM.

Turning to `C=CC[C@@H]1[C@H]2CC(=O)[C@H](C)[C@H]2C[C@H]1O[Si](c1ccccc1)(c1ccccc1)C(C)(C)C`, the results for the IC50 in experiment [1] and in experiment [2] were 32.4 µM and 16 µM, respectively.

In turn, `C[C@H]1[C@H](O[Si](c2ccccc2)(c2ccccc2)C(C)(C)C)C[C@]2(C)CC3(C[C@]12C)OCC(C)(C)CO3` yielded an IC50 in experiment [1] of 15.8 µM.

As for `Cc1cc(C)c(O[C@@H]2C[C@@H]3CC4(C[C@@H]3C2)OCC(C)(C)CO4)c(C)c1`, the IC50 in experiment [1] and in experiment [2] was greater than 40 µg/mL each time.

On to `C[C@@H]1[C@H]2CC(=O)[C@H](C)[C@H]2C[C@H]1O[Si](c1ccccc1)(c1ccccc1)C(C)(C)C`, for which the figures for the IC50 in experiment [1] and in experiment [2] were 7.4 µM and 15.2 µM, respectively.
